How the values were obtained:
[1] = molecular target: T1, Histone-lysine N-methyltransferase SMYD3 (Homo sapiens, UniProt Q9H7B4); assay: Inhibition of full length N-terminal His-tagged SMYD3 (1 to 428 residues) (unknown origin) expressed in Escherichia coli using N-terminal GST-tagged MEKK2 as substrate preincubated for 30 mins followed by substrate addition by scintillation proximity assay in presence of [3H]SAM
T1 sequence (Q9H7B4 whole entry): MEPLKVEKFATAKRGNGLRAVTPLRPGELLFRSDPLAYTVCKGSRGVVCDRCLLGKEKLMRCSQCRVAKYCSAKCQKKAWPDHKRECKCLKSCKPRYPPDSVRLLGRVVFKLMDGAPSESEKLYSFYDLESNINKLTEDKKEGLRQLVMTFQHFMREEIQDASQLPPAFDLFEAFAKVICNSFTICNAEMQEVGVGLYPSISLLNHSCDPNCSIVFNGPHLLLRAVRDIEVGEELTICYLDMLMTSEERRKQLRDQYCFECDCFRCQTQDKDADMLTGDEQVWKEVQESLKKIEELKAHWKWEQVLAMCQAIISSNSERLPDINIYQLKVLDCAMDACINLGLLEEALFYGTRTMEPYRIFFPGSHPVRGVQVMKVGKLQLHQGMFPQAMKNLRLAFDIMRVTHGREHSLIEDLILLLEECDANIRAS

[2] = molecular target: T1, Histone-lysine N-methyltransferase SMYD3; assay: Non-competitive inhibition of full length N-terminal His-tagged SMYD3 (1 to 428 residues) (unknown origin) expressed in Escherichia coli using varying N-terminal GST-tagged MEKK2 substrate and fixed SAM levels preincubated for 30 mins followed by substrate addition by filter plate assay
[3] = Renal clearance in CD1 mouse at 1 mg/kg, iv as bolus dose measured up to 24 hrs by LC-MS/MS analysis; format: ADME, organism-based, Kidney; details: in vivo
Procedure, shortened: (§1)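 Male CD-1 mice received a single bolus: 1 mg/kg i.v., or 5 or 50 mg/kg p.o. Values are mean ± SD, n = 3. […] Bioavailability was determined separately for each oral dose.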

[4] = AUC (0 to last) in CD1 mouse at 1 mg/kg, iv as bolus dose measured up to 24 hrs by LC-MS/MS analysis; format: ADME, organism-based; parameters: dose 1 mg/kg, time 0 - last, route intravenous; details: in vivo; procedure, shortened: as §1
[5] = AUC (0 to infinity) in CD1 mouse at 5 mg/kg, administered through oral gavage measured up to 24 hrs by LC-MS/MS analysis; format: ADME, organism-based; parameters: dose 5 mg/kg, time infinity, route oral; details: in vivo; procedure, shortened: as §1
[6] = AUC (0 to infinity) in CD1 mouse at 50 mg/kg, administered through oral gavage measured up to 24 hrs by LC-MS/MS analysis; format: ADME, organism-based; parameters: dose 50 mg/kg, time infinity, route oral; details: in vivo; procedure, shortened: as §1

Compound `O=C1Cc2cc(C(=O)N[C@H]3C[C@H]4CC[C@@H](C3)N4S(=O)(=O)CC3CCN(CCCC(F)(F)F)CC3)c(Cl)cc2N1` has an IC50 [1] of 3 nM, a Ki [2] of 1.1 nM and a CL renal at 24 h [3] of 5.3 mL/min/kg. The AUC(0-t) at 24 h [4] was 603 ng·h/mL, the AUC(0-inf) [5] was 1480 ng·h/mL and the AUC(0-inf) [6] was 21200 ng·h/mL.

Source: ChEMBL document CHEMBL3797202, “Novel Oxindole Sulfonamides and Sulfamides: EPZ031686, the First Orally Bioavailable Small Molecule SMYD3 Inhibitor” (ACS Med Chem Lett, 2016)
